From ChEMBL document CHEMBL2311246 (Bioorg Med Chem, 2013)
Calls of active or inactive are those of the source. The calls are words filed in the database; no cut-off is given here.

Legend:
[1] = tested on: Hepatitis C virus; assay: Antiviral activity against HCV JFH1 infected in human Huh7.5.1 cells assessed as reduction in viral proteins at non-cytotoxic concentration after 72 hrs post compound dose by Western blotting method; type: functional, organism-based; conditions: Hepacivirus hominis, Huh-7
[2] = tested on: PC-3; assay: Antiproliferative activity against human PC3 cells after 72 hrs after ATPlite kit assay; type: functional, cell-based; conditions: PC-3, 72 h
Method in brief: (§1)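 10,000 cells per well plated, incubated overnight, then exposed to increasing compound concentrations for 72 h. Viability read by ATPlite luminescence. IC50 obtained by linear regression. Prostate lines (DU145, PC-3, LNCaP) are ATCC stocks. LNCaP culture was modified from the earlier method.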

[3] = tested on: DU-145; assay: Antiproliferative activity against human DU145 cells after 72 hrs after ATPlite kit assay; type: functional, cell-based; conditions: DU-145, 72 h; method in brief: as §1
[4] = Antiproliferative activity against human Huh7.5.1 cells after 72 hrs after ATPlite kit assay; type: functional, cell-based; conditions: Huh-7, 72 h; method in brief: as §1
[5] = tested on: LNCaP; assay: Antiproliferative activity against human LNCAP cells after 72 hrs after ATPlite kit assay; type: functional, cell-based; method in brief: as §1
[6] = molecular target: Cytochrome P450 2C9 (Homo sapiens, UniProt P11712); assay: Inhibition of CYP2C9 in pooled human liver microsomes assessed as reduction in enzyme-mediated (S)-warfarin 7-hydroxylation by HPLC/MS-MS method; type: ADME, Microsome
Method in brief: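 Pooled HLM (0.1 mg/mL microsomal protein) incubated with (S)-warfarin 4 µM and compound at 1, 10 or 100 µM in 100 mM potassium phosphate, pH 7.4. Vehicle controls held 0.75% MeOH (v/v). Sulfaphenazole 1 µM served as positive control. 7-Hydroxywarfarin measured by HPLC/MS-MS. Means ± SD of triplicate incubations; two-way ANOVA with Tukey post hoc test.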

[7] = tested on: Hepatitis C virus; assay: Antiviral activity against HCV JFH1 infected in human Huh7.5.1 cells assessed as reduction in viral proteins after 72 hrs post compound dose by Western blotting method; type: functional, organism-based, Hepacivirus hominis; conditions: JFH1, Huh-7, 72 h

Sequence of Cytochrome P450 2C9 (P11712 whole entry): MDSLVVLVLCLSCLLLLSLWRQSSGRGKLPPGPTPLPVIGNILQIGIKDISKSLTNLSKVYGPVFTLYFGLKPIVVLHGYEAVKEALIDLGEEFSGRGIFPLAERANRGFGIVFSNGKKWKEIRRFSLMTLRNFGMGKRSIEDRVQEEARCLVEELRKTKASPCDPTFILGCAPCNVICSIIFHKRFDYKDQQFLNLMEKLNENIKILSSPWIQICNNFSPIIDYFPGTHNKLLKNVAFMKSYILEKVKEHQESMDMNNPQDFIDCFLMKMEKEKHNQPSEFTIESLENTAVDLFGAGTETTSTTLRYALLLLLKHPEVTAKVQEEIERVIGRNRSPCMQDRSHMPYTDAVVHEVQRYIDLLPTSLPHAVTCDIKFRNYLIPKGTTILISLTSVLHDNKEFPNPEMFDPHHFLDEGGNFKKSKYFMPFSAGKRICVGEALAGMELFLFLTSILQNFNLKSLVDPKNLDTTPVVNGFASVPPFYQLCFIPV

SMILES	Activity [1]	IC50 [2] [µM]	IC50 [3] [µM]	IC50 [4] [µM]	IC50 [5] [µM]	IC50 [6] [µM]	IC50 [7] [µM]	inhibition (INH) ([6]; human, microsomes)
COc1cc(O)c2c(c1)O[C@H](c1ccc3c(c1)O[C@@H](c1ccc(OC)c(OC)c1)[C@H](CO)O3)[C@@H](O)C2=O	Active	8.1	10	13.5	11.3			
COc1cc(O)c2c(c1)O[C@H](c1ccc3c(c1)O[C@@H](c1ccc(O)c(OC)c1)[C@H](CO)O3)[C@@H](O)C2=O	Active	16.9	19.3	13.3	20.1			
COC[C@@H]1Oc2ccc([C@H]3Oc4cc(OC)cc(O)c4C(=O)[C@@H]3O)cc2O[C@H]1c1ccc(OC)c(OC)c1		21.9	16.8		19.8			
COc1cc([C@@H]2Oc3cc([C@H]4Oc5cc(O)cc(O)c5C(=O)[C@@H]4O)ccc3O[C@H]2CO)ccc1O [SILYBIN B]		60.5	61.8	56.2	69.6	8.2	40	
COc1cc(OC)c2c(c1)O[C@H](c1ccc3c(c1)O[C@@H](c1ccc(OC)c(OC)c1)[C@H](CO)O3)[C@@H](O)C2=O	Active	36.3	46.9	25.5	40.7			
COC[C@@H]1Oc2ccc([C@H]3Oc4cc(OC)cc(OC)c4C(=O)[C@@H]3O)cc2O[C@H]1c1ccc(OC)c(OC)c1	Active	14.4	24	15.6	30.1			Not Active
